# “Also recorded” adds a separate entry of the source.
# Key:
# [1] = test system: patients with previously untreated poor-risk AML; format: in vivo
# [2] = test system: patients with previously untreated poor-risk AML; test: Phase I trial of selinexor plus 7+3: response; format: in vivo, human; settings: for Median overall survival: 95% CI 3.74–NR
# [3] = Plasma pharmacokinetics of selinexor; format: in vivo, human; settings: for Tmax / AUC(0-t) / Cmax: human, plasma; for AUC(0-t): AUC0–8h
# [4] = test system: gated CD34+ cells; test: Ex vivo sensitivity of patient bone marrow MNCs, flow cytometry for apoptosis; format: cell-based, human
# How it was run: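 Screening bone marrow aspirates were Ficoll-enriched for mononuclear cells and plated at 3 million cells per mL. Cells were incubated 20 hours with titrated test compound, alone or combined with 40 µmol/L cytarabine or 1 µmol/L daunorubicin. Apoptosis (active caspase-3) was measured by flow cytometry on gated CD34+ cells. Of 10 samples, 2 were excluded for low viability or <5% CD34+ cells, leaving 8.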
# [5] = test system: AML cell lines and AML patient cells; test: Preclinical combination studies of selinexor and daunorubicin; format: cell-based; settings: Supplementary Figs. S1 and S2, Supplementary Table S1
# [6] = test system: patients with previously untreated poor-risk AML; test: G-banding cytogenetic analysis of bone marrow aspirates at follow-up; format: in vivo, human
# How it was run: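 G-banding cytogenetics was done on each patient's bone marrow aspirate at diagnosis and, for most patients, at response assessment. Marrow aspirations and biopsies for response were taken between days 28 and 72 after induction or reinduction: daunorubicin/cytarabine 7+3 (or 5+2) plus oral test compound at 60 or 80 mg.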
# [7] = test system: pediatric patients with relapsed or refractory acute leukemia; settings: selinexor plus fludarabine and cytarabine; cited from earlier work
# [8] = 16 response eligible patients, poor-risk by NCCN criteria
# [9] = 19 patients evaluable for response
# [10] = treatment failure (n = 9), baseline 1, 5 not assessed
compound,measurement,setting,value
O=C(/C=C\n1cnc(-c2cc(C(F)(F)F)cc(C(F)(F)F)c2)n1)NNc1cnccn1 [selinexor],Patients who died during the treatment or follow-up phases,"[1]; 21 patients, majority related to relapsed or refractory AML",62%
same,Grade 3/4 nonhematologic TEAE sepsis,"[1]; grade 3/4, selinexor + 7+3, 21 patients",14%
same,"Median time to a platelet count ≥50,000","[1]; human, in vivo",35 days
same,Median time to absolute neutrophil count (ANC) ≥500,"[1]; human, in vivo",26 days
same,Patients with at least one grade 3/4 AE,"[1]; human, in vivo",95%
same,Only grade 3 AE during maintenance therapy,[1]; in vivo,fatigue
same,Patients who experienced at least 1 TEAE,[1]; in vivo,Every patient
same,Patients who experienced diarrhea or hyponatremia,[1]; in vivo,None
same,CRi after second induction,[2]; 6 patients who received a second induction (selinexor + 5+2),17%
same,CR/CRi rate,[2]; 7 evaluable patients with TP53 mutation at diagnosis (6 with complex karyotype),43%
same,Median OS,"[2]; 10 responding patients, median follow-up 28.9 months",not reached
same,CR/CRi rate,[2]; 16 evaluable patients treated at the RP2D (80 mg),50%
same,CR/CRi rate,[2]; [8],50%
same,Treatment failures,[2]; [8],50%
same,Evaluable patients alive at 12 months (12-month OS),[2]; 19 evaluable patients,47.4%
same,Median overall survival,"[2]; 19 evaluable patients, median follow-up 26.9 months",10.3 months
same,CR/CRi rate (overall response rate),[2]; [9],53%
same,Patients who achieved CR,[2]; [9],42%
same,Patients who achieved CRi,[2]; [9],11%
same,Treatment failures due to refractory AML,[2]; [9],47%
same,CR,"[2]; age ≥60, n = 16",7 (44) no. (%)
same,CR + CRi,"[2]; age ≥60, n = 16",9 (56) no. (%)
same,CRi,"[2]; age ≥60, n = 16",2 (13) no. (%)
same,Treatment failure,"[2]; age ≥60, n = 16",7 (44) no. (%)
same,CR,"[2]; age ≥70, n = 8",3 (38) no. (%)
same,CR + CRi,"[2]; age ≥70, n = 8",3 (38) no. (%)
same,CRi,"[2]; age ≥70, n = 8",0 (0) no. (%)
same,Patients alive at median follow-up,"[2]; all 21 patients, median follow-up 28.9 months",38%
same,Median overall survival,"[2]; entire cohort, n = 21",10.3 months
same,CR,"[2]; evaluable patients, n = 19",8 (42.1) no. (%)
same,CR + CRi,"[2]; evaluable patients, n = 19",10 (52.6) no. (%)
same,CRi,"[2]; evaluable patients, n = 19",2 (10.5) no. (%)
same,Treatment failure,"[2]; evaluable patients, n = 19",9 (47.4) no. (%)
same,Responders alive,[2]; median follow-up of 28.9 months,60%
same,Responding patients who remained in CR/CRi,"[2]; median follow-up of over 2 years, all underwent allogeneic stem cell transplant in first remission",5 of 10
same,CR/CRi rate,[2]; patients who had previously received a hypomethylating agent (8 patients),13%
same,CR,"[2]; prior HMA, n = 8",1 (13) no. (%)
same,CR + CRi,"[2]; prior HMA, n = 8",1 (13) no. (%)
same,CRi,"[2]; prior HMA, n = 8",0 (0) no. (%)
same,Treatment failure,"[2]; prior HMA, n = 8",7 (87) no. (%)
same,CR,"[2]; sAML, n = 12",3 (25) no. (%)
same,CR + CRi,"[2]; sAML, n = 12",4 (33) no. (%)
same,CRi,"[2]; sAML, n = 12",1 (8) no. (%)
same,Treatment failure,"[2]; sAML, n = 12",8 (67) no. (%)
same,Exposure (based on AUC) on days 1 and 15,[3]; day 1 versus day 15,similar
same,Tmax,"[3]; oral, Mean Tmax, day 15, delayed absorption",4 h
same,AUC(0-t),"[3]; po, 60 mg, selinexor 60 mg oral, day 1, 4 patients",1850 ± 972 ng·h/mL
same,AUC(0-t),"[3]; po, 60 mg, selinexor 60 mg oral, day 15, 3 patients",1710 ± 1030 ng·h/mL
same,Cmax,"[3]; po, 60 mg, Cmax, selinexor 60 mg oral, day 1, 4 patients",457 ± 196 ng/mL
same,Cmax,"[3]; po, 60 mg, Cmax, selinexor 60 mg oral, day 15, 3 patients",392 ± 290 ng/mL
same,Cmax,"[3]; po, 60 mg, Mean Cmax, selinexor 60 mg oral, day 1, 4 patients",1030 nM
same,Tmax,"[3]; po, 60 mg, Tmax, selinexor 60 mg oral, day 1, 4 patients",2 ± 3.2 h
same,Tmax,"[3]; po, 60 mg, Tmax, selinexor 60 mg oral, day 15, 3 patients",4 ± 1.2 h
same,AUC(0-t),"[3]; po, 80 mg, selinexor 80 mg oral, day 1, 17 patients",2590 ± 1110 ng·h/mL
same,AUC(0-t),"[3]; po, 80 mg, selinexor 80 mg oral, day 15, 13 patients",2100 ± 1080 ng·h/mL
same,Cmax,"[3]; po, 80 mg, Cmax, selinexor 80 mg oral, day 1, 17 patients",601 ± 302 ng/mL
same,Cmax,"[3]; po, 80 mg, Cmax, selinexor 80 mg oral, day 15, 13 patients",482 ± 288 ng/mL
same,Cmax,"[3]; po, 80 mg, Mean Cmax, selinexor 80 mg oral, day 1, 17 patients",1360 nM
same,Tmax,"[3]; po, 80 mg, Tmax, selinexor 80 mg oral, day 1, 17 patients",2 ± 2.2 h
same,Tmax,"[3]; po, 80 mg, Tmax, selinexor 80 mg oral, day 15, 13 patients",4 ± 2.5 h
same,AUC0–8h,"[3]; selinexor 60 mg oral, day 1, 4 patients","1,853 ng/h/mL"
same,AUC0–8h,"[3]; selinexor 80 mg oral, day 1, 17 patients","2,590 ng/h/mL"
same,Synergy between selinexor and daunorubicin,"[4]; titrated selinexor with 1 µmol/L daunorubicin, patient samples ex vivo",no synergy
same,Effects of the combination on apoptosis,[4]; titrated selinexor with 40 µmol/L cytarabine or 1 µmol/L daunorubicin,additive
same,Interaction between selinexor and daunorubicin,[5],strong synergistic interactions; also recorded: strong synergy
same,Cytogenetics at follow-up: Chr 5 abnormalities,"[6]; responders (n = 10), baseline 0",0 no.
same,Cytogenetics at follow-up: Chr 7 abnormalities,"[6]; responders (n = 10), baseline 1",1 no.
same,Cytogenetics at follow-up: Other Chr abnormalities,"[6]; responders (n = 10), baseline 2",0 no.
same,Cytogenetics at follow-up: Complex,"[6]; responders (n = 10), baseline 3",1 no.
same,Cytogenetics at follow-up: Diploid,"[6]; responders (n = 10), baseline 4",8 no.
same,Cytogenetics at follow-up: Chr 7 abnormalities,"[6]; treatment failure (n = 9), baseline 0, 5 not assessed",0 no.
same,Cytogenetics at follow-up: Chr 5 abnormalities,[6]; [10],1 no.
same,Cytogenetics at follow-up: Other Chr abnormalities,[6]; [10],0 no.
same,Cytogenetics at follow-up: Diploid,"[6]; treatment failure (n = 9), baseline 3, 5 not assessed",2 no.
same,Cytogenetics at follow-up: Complex,"[6]; treatment failure (n = 9), baseline 4, 5 not assessed",1 no.
same,Patients who tested negative for measurable residual disease,[7],5 patients

# Reference: article PMC7787346 (Clinical cancer research : an official journal of the …, 2019)
